Measured values from ChEMBL document CHEMBL3259704, “Second generation steroidal 4-aminoquinolines are potent, dual-target inhibitors of the botulinum neurotoxin serotype A metalloprotease and P. falciparum malaria” (J Med Chem, 2014).
Active and inactive are the calls of the source. The rule behind the calls is not given here.

Legend:
HepG2 = test: Cytotoxicity against human HepG2 cells assessed as cell viability after 48 hrs by MTT assay; format: cell-based; details: HepG2, 48 h
[1] = target: Botulinum neurotoxin type A (Clostridium botulinum) (UniProt P0DPI0); test: Inhibition of Clostridium botulinum recombinant BoNT/A light chain using N-terminal acetylated, C-terminal aminated SNAP-25 (187-203) as substrate at 20 uM by reverse-phase HPLC analysis
Method in brief: (§1)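 Recombinant BoNT/A LC with SNAP-25 187–203 peptide substrate in 40 mM HEPES–0.05% Tween, pH 7.3, with 0.5 mg/mL BSA and 50 μM excess Zn, at 37 °C. Quenched with TFA; reverse-phase HPLC product/substrate peak areas give percent inhibition, run in duplicate.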

[2] = (§2) Half life in human liver microsomes; format: ADME; details: liver microsomes
[3] = Selectivity index, ratio of IC50 for human HepG2 cells to IC50 for CQ-resistant, MFQ-susceptible Plasmodium falciparum W2 clone Indochina 1 isolate; format: toxicity, cell-based; details: read-out: Ratio IC50
Plasmodium falciparum [4] = test: Antimalarial activity against CQ, MFQ-susceptible Plasmodium falciparum D6 clone Sierra 1/UNC isolate assessed as inhibition of parasite proliferation by MSF assay; format: functional, organism-based
Method in brief: (§3)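 SYBR Green I fluorescence (MSF) microtiter drug-sensitivity assay: malarial DNA content is the measure of in vitro parasite proliferation. Resistance index is the IC90 ratio of the resistant strain to D6.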

[5] = Selectivity index, ratio of IC50 for human HepG2 cells to IC50 for CQ, MFQ-resistant Plasmodium falciparum TM91C235 clone Southeast asian isolate; format: toxicity, cell-based; details: read-out: Ratio IC50
Plasmodium falciparum [6] = test: Antimalarial activity against CQ, MFQ-resistant Plasmodium falciparum TM91C235 clone Southeast asian isolate assessed as inhibition of parasite proliferation by MSF assay; format: functional, organism-based; method in brief: as §3
[7] = target: Botulinum neurotoxin type A (Clostridium botulinum, UniProt P0DPI0); test: Inhibition of Clostridium botulinum recombinant BoNT/A light chain using N-terminal acetylated, C-terminal aminated SNAP-25 (187-203) as substrate by reverse-phase HPLC analysis
Method in brief: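 Same HPLC LC cleavage assay (pH 7.3 HEPES/Tween, BSA, excess Zn, 37 °C). […] Ki comes from velocity versus substrate at several inhibitor levels, globally fit to a competitive model.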

[8] = Selectivity index, ratio of IC50 for human HepG2 cells to IC50 for CQ, MFQ-susceptible Plasmodium falciparum D6 clone Sierra 1/UNC isolate; format: toxicity, cell-based; details: read-out: Ratio IC50
[9] = (§4) Half life in mouse liver microsomes; format: ADME; details: liver microsomes
Plasmodium falciparum [10] = test: Antimalarial activity against CQ-resistant, MFQ-susceptible Plasmodium falciparum W2 clone Indochina 1 isolate assessed as inhibition of parasite proliferation by MSF assay; format: functional, organism-based; method in brief: as §3
[11] = target: Botulinum neurotoxin type A (Clostridium botulinum) (UniProt P0DPI0); test: Inhibition of Clostridium botulinum recombinant BoNT/A light chain using N-terminal acetylated, C-terminal aminated SNAP-25 (187-203) as substrate at 10 uM by reverse-phase HPLC analysis; method in brief: as §1
PBMC = test: Cytotoxicity against human PBMC assessed as inhibition of cell survival after 72 hrs; format: cell-based
Method in brief: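 PBMC from heparinized healthy-donor blood (Histopaque) in RPMI-1640 with 10% FCS and PHA stimulation, 200 000 cells/well, with compounds in DMSO, 72 h at 37 °C, 6% CO2.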

Liver microsome = test: as §2; format: ADME; details: microsomes
Plasmodium falciparum [12] = test: Resistance index, ratio of IC90 for CQ-resistant, MFQ-susceptible Plasmodium falciparum W2 clone Indochina 1 isolate to IC90 for CQ, MFQ-susceptible Plasmodium falciparum D6 clone Sierra 1/UNC isolate; format: functional; method in brief: as §3
Liver = test: as §4; format: ADME; details: microsomes
Plasmodium falciparum [13] = test: Resistance index, ratio of IC90 for CQ, MFQ-resistant Plasmodium falciparum TM91C235 clone Southeast asian isolate to IC90 for CQ, MFQ-susceptible Plasmodium falciparum D6 clone Sierra 1/UNC isolate; format: functional; method in brief: as §3
[14] = target: Botulinum neurotoxin type A (Clostridium botulinum) (UniProt P0DPI0); test: Inhibition of Clostridium botulinum BoNT/A-mediated SNAP-25 cleavage in chicken embryo neurons assessed as intact SNAP-25 level at […] preincubated for 45 mins followed by co-incubation with BoNT/A for 3.5 hrs by western blot analysis in presence of 25 uL of 100 nM antibiotic bafilomycin; parameters: scale not given: the % may be the effect or the level left
[15] = target: Botulinum neurotoxin type A (Clostridium botulinum) (UniProt P0DPI0); test: Inhibition of Clostridium botulinum BoNT/A-mediated SNAP-25 cleavage in chicken embryo neurons assessed as intact SNAP-25 level at […] preincubated for 45 mins followed by co-incubation with BoNT/A for 3.5 hrs by western blot analysis in presence of 5 uL of 100 nM antibiotic bafilomycin; parameters: scale not given: the % may be the effect or the level left
[16] = target: Botulinum neurotoxin type A (Clostridium botulinum) (UniProt P0DPI0); test: Inhibition of Clostridium botulinum BoNT/A-mediated SNAP-25 cleavage in chicken embryo neurons assessed as intact SNAP-25 level at […] preincubated for 45 mins followed by co-incubation with BoNT/A for 3.5 hrs by western blot analysis; parameters: scale not given: the % may be the effect or the level left

Botulinum neurotoxin type A (Clostridium botulinum), sequence (P0DPI0 2-448 limits assumed): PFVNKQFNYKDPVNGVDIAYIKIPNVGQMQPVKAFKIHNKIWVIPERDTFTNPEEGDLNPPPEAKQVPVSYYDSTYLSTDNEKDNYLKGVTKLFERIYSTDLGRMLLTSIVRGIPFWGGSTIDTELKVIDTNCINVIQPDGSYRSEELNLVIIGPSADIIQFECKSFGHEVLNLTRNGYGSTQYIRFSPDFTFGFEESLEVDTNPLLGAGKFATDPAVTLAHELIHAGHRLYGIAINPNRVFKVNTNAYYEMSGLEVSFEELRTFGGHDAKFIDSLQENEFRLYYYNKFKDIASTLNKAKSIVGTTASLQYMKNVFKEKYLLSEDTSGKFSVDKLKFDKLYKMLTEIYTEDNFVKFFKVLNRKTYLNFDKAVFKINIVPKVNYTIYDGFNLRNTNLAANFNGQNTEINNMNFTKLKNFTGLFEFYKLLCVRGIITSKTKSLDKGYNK
Botulinum neurotoxin type A, sequence (P0DPI0 2-448 limits assumed): as above

SMILES | IC50 (HepG2) [µM] | inhibition [1] [%] | selectivity ratio [3] | IC50 (Plasmodium falciparum [4]) [µM] | selectivity ratio [5] | IC50 (Plasmodium falciparum [6]) [µM] | IC50 [7] [µM] | selectivity ratio [8] | IC50 (Plasmodium falciparum [10]) [µM] | Ki [7] [µM] | inhibition [11] | IC90 (Plasmodium falciparum [4]) [µM] | IC90 (Plasmodium falciparum [6]) [µM] | Ratio (Plasmodium falciparum [12]) | IC90 (Plasmodium falciparum [10]) [µM] | Ratio (Plasmodium falciparum [13]) | further results
CC(=O)O[C@H]1C[C@H]2[C@@H]([C@H](OC(C)=O)C[C@@H]3C[C@H](N(C)C)CC[C@@]32C)[C@@H]2CC[C@H]([C@H](C)CCCN(C)CCCNc3ccnc4cc(Cl)ccc34)[C@@]12C | 5.28 | 86.9 | 93 | 0.152 | 71 | 0.0746 | 1.29 | 35 | 0.057 | – | – | – | – | – | – | – | half-life [2]: 1 h; half-life [9]: 1 h
CC(=O)O[C@H]1C[C@H]2[C@@H]([C@H](OC(C)=O)C[C@@H]3CC(NCCCNc4ccnc5cc(Cl)ccc45)CC[C@@]32C)[C@@H]2CC[C@H]([C@H](C)CCCNCCCNc3ccnc4cc(Cl)ccc34)[C@@]12C (mixture of isomers) | 4.68 | 97.2 | 43 | 0.143 | 24 | 0.195 | – | 32 | 0.108 | 0.171 | Active | – | – | – | – | – | –
CC(=O)O[C@H]1C[C@H]2[C@@H]([C@H](OC(C)=O)C[C@@H]3CC(NCCNc4ccnc5cc(Cl)ccc45)CC[C@@]32C)[C@@H]2CC[C@H]([C@H](C)CCCNCCNc3ccnc4cc(Cl)ccc34)[C@@]12C (some centres undefined) | 3.77 | 96.5 | 38 | 0.12 | 30 | 0.124 | – | 32 | 0.0982 | 0.341 | Active | – | – | – | – | – | IC50 (PBMC): 0.302 µM
CC(=O)O[C@H]1C[C@H]2[C@@H]([C@H](OC(C)=O)C[C@@H]3C[C@H](NS(C)(=O)=O)CC[C@@]32C)[C@@H]2CC[C@H]([C@H](C)CCCNCCCNc3ccnc4cc(Cl)ccc34)[C@@]12C | 4.46 | 72.9 | 130 | 0.0375 | 147 | 0.0303 | 3.25 | 119 | 0.0344 | – | – | 0.0747 | 0.0562 | 1.29 | 0.0964 | 0.75 | t1/2 (Liver microsome): 0.183 h; t1/2 (Liver): 0.783 h
CC(=O)N[C@@H]1CC[C@@]2(C)[C@@H](C1)C[C@@H](OC(C)=O)[C@@H]1[C@@H]2C[C@H](OC(C)=O)[C@]2(C)[C@@H]([C@H](C)CCCNCCNc3ccnc4cc(Cl)ccc34)CC[C@@H]12 | 1.92 | 74 | 126 | 0.0166 | 126 | 0.0152 | 2.46 | 116 | – | – | – | 0.0318 | 0.0346 | 1.96 | 0.0622 | 1.09 | Activity [14]: 36%; Activity [15]: 28%; Activity [16]: 16%
